The source of these data is ChEMBL document CHEMBL1629563, “Pharmacokinetic and safety evaluation of BILR 355, a second-generation nonnucleoside reverse transcriptase inhibitor, in healthy volunteers” (Antimicrob Agents Chemother, 2008).

SMILES strings stand for the structures.

The subject of series [1] is Homo sapiens. In words: Toxicity in healthy human assessed as occurrence of fatigue at 5 mg, po administered as single dose relative to control. The class given is organism-based. To be noted: in vivo.
In series [2] the test system is Homo sapiens. In words: Toxicity in healthy human assessed as occurrence of maculopapular rash at 5 mg, po administered as single dose relative to control. It counts as organism-based. To be noted: in vivo.
Series [3] concerns Homo sapiens. The series is described as follows: Toxicity in healthy human assessed as occurrence of herpes simplex at 50 mg, po administered as single dose relative to control. The class given is organism-based. To be noted: in vivo.
For series [4], the system named is Homo sapiens. The series is described as follows: Ratio of Cmax in human at 12.5 mg, po in presence of 100 mg of ritonavir to Cmax in human at 12.5 mg, po. The conditions noted are these: in vivo. It counts as ADME, organism-based.
Series [5] in a line: Renal clearance in healthy human at 75 mg, po administered as single dose by high-pressure liquid chromatography-tandem mass spectrometry/mass spectrometry method. To be noted: in vivo, read-out: CL_renal (converted). It counts as ADME, organism-based, Kidney.
Series [6] can be described thus: Apparent volume of distribution at steady state in healthy human at 50 mg, po administered as single dose coadministered with 100 mg of ritonavir. It counts as ADME, organism-based. To be noted: in vivo, read-out: Vss/F. In a few lines: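 Healthy male volunteers, fasted overnight, got one oral dose of BILR 355 in PEG solution with 200 ml water. Ritonavir 100 mg was given 10 h before and again with the dose. Plasma was sampled (EDTA) from predose to 144 h and assayed by validated LC-MS/MS. Cmax and Vz/F came from noncompartmental analysis. Vss/F = CL/F·(MRTp.o. − 1/Ka), with Ka from compartmental modelling.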

For series [7], the system named is Homo sapiens. The series is described as follows: Toxicity in healthy human assessed as occurrence of nausea at 12.5 mg, po administered as single dose relative to control. The class given is organism-based. To be noted: in vivo.

As to `CCN1c2ncc(CCOc3cc[n+]([O-])c4ccccc34)cc2C(=O)N(C)c2cccnc21` [BILR 355], the Activity in series [1], in series [2], in series [3] and in series [7] was 0% throughout. The Ratio in series [4] is reported as 5. In addition, in series [5], the CL renal was 10.2 mL/min. In series [6], the Vd/F was 125 L.
